In data set [1] the target is T1, Cell division protein FtsZ (Bacillus subtilis) (UniProt A5Z1V5).
T1 sequence (whole entry): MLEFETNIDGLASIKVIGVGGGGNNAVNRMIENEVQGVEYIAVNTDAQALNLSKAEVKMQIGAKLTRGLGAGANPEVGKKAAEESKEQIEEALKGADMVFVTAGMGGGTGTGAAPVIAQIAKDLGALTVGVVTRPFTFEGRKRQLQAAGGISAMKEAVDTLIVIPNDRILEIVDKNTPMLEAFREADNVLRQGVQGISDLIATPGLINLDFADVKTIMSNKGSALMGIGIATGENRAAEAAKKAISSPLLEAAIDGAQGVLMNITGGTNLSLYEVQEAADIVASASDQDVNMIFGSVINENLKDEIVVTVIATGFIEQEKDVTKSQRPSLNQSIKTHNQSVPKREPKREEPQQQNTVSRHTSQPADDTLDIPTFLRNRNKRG
The experiment in a line: Binding affinity to Bacillus subtilis FtsZ assessed as decrease in fluorescence anisotropy values at 20 to 200 uM by fluorescence anisotropy analysis. The settings on record: dose 20-200 µM. The method in brief: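 Screen: probe (S)-2 (3 μM) with glutaraldehyde-cross-linked BsFtsZ-GMPCPP polymers (8 μM binding sites), each compound at 20 and 200 μM; raw anisotropy compared with partially bound probe, free probe and DMSO vehicle controls (2%, 4%). Hits checked for total intensity changes and with replicates lacking FtsZ.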
For orientation: Fluorescence polarisation rises when a labelled molecule tumbles more slowly, as on binding a larger partner.

In data set [2] the test system is Bacillus subtilis. The experiment in a line: Inhibition of Bacillus subtilis cell division assessed as induction of filamentous phenotype at 25 to 100 uM incubated for 1.5 hrs by fluorescence microscopic analysis. It counts as functional, organism-based. The settings on record: dose 25-100 µM. The method in brief: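 B. subtilis grown in cation-adjusted Mueller–Hinton broth to A600 0.1–0.2, then treated 1.5 h with fluorescent benzamide probe. Cells imaged by fluorescence microscopy using the probe's own fluorescence; filamentous phenotype scored as division inhibition.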

In data set [3] the target is T1, Cell division protein FtsZ (Bacillus subtilis). The experiment in a line: Binding affinity to Bacillus subtilis FtsZ polymer assessed as dissociation constant by fluorescence anisotropy analysis.
The target of data set [4] is T2, Cell division protein FtsZ (Bacillus subtilis, UniProt A5Z1V5).
T2 sequence (A5Z1V5 whole entry): T1 sequence (whole entry)
The experiment in a line: Displacement of free fluorescent probe from inter domain cleft of stabilized Bacillus subtilis FtsZ assessed as dissociation constant in presence of GMPCPP by fluorescence anisotropy analysis. The essentials: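 BsFtsZ polymers assembled in HEPES buffer pH 6.8 with 10 mM MgCl2 and GMPCPP, cross-linked with 0.15% glutaraldehyde, quenched with NaBH4. Competitor titrated into 7–8 μM polymers plus (S)-2 (3 μM) or 2–3 μM polymers plus (R)-5 (3 μM), 0.1 mM GMPCPP, 25 °C. Initial probe bound fraction 0.4–0.5; KD numerically fitted by competition model; mean ± SEM.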

The subject of data set [5] is Bacillus subtilis. The experiment in a line: Antimicrobial activity against Bacillus subtilis 168 assessed as inhibition of cell division incubated for 1.5 hrs by phase contrast microscopic analysis. It counts as functional. The essentials:
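B. subtilis 168 grown in cation-adjusted Mueller–Hinton broth at 37 °C to A600 0.1–0.2, then incubated with compound or DMSO vehicle. Cells observed by microscopy and cell lengths measured; division inhibition expressed as minimal division inhibitory concentration.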

Data set [6] deals with T1, Cell division protein FtsZ (Bacillus subtilis). The experiment in a line: Competitive binding affinity to Bacillus subtilis FtsZ at 10 uM in presence of PC190723 by fluorescence anisotropy analysis. The method in brief: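 Probe (10 μM) in buffer mixed with unassembled BsFtsZ (10 μM), then GMPCPP (0.1 mM). Polymerization started with MgCl2 (10 mM), anisotropy read 5–10 min later. PC190723 (10 μM) then added to displace probe, with anisotropy read 5 min after. Measured at 25 °C in an L-format spectrofluorometer at each probe's excitation/emission maxima.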

The test system of another data set is IMR-90. The experiment in a line: Cytotoxicity against human IMR-90 cells assessed as reduction in cell viability at MIC measured after 48 hrs by MTT assay. It counts as cell-based. As to conditions: imr-90, 48 h. In general terms: Formazan colour is commonly taken as a measure of viable cells.
The target in data set [7] is T1, Cell division protein FtsZ (Bacillus subtilis). The experiment in a line: Induction of Bacillus subtilis FtsZ polymerization at 0.1 mM measured after 5 to 10 mins by fluorescence anisotropy analysis. The settings on record: time 5-10 min.
Data set [8] has as its system Bacillus subtilis. The experiment in a line: Inhibition of Bacillus subtilis 168 cell division at 0.75 mM measured after 3 hrs by phase-contrast microscopic analysis. Type of data set: functional, organism-based. The method in brief: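 B. subtilis 168 grown in CAMHB at 37 °C to A600 0.1–0.2, exposed 3 h to compound or DMSO; cell lengths measured from phase-contrast images (n ≥ 30 cells).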

Data set [9] has as its target T1, Cell division protein FtsZ (Bacillus subtilis). The experiment in a line: Inhibition of GFP-tagged FtsZ in Bacillus subtilis SU570 assessed as induction of irregular shaped z-ring formation at 0.2 uM incubated for 1.5 hrs. The settings on record: dose 200.0 µM, in the assay text read “0.2 mM” for “0.2 uM”. The essentials:
(§1)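 B. subtilis SU570 expressing FtsZ-GFP grown in cation-adjusted Mueller–Hinton broth at 30 °C to A600 0.1–0.2, then grown 1.5 h with compound or DMSO vehicle. FtsZ-GFP localization (Z-rings, foci) assessed by fluorescence microscopy.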

Data set [10] has the same target. The experiment in a line: Inhibition of GFP-tagged FtsZ in Bacillus subtilis SU570 assessed as delocalization into punctate foci at 0.2 uM incubated for 1.5 hrs. As to conditions: dose 200.0 µM, in the assay text read “0.2 mM” for “0.2 uM”. The method in brief: as §1
Data set [11] concerns Staphylococcus epidermidis. The experiment in a line: Antimicrobial activity against Staphylococcus epidermidis assessed as inhibition of bacterial growth by CLSI based broth macrodilution method. Type of data set: functional. The method in brief:
(§2)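 Cells grown in cation-adjusted Mueller–Hinton broth at 37 °C to A600 0.1–0.2, then exposed to compound or DMSO vehicle. MIC by broth macrodilution as the lowest concentration inhibiting growth.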

Data set [12] has as its system Staphylococcus haemolyticus. The experiment in a line: Antimicrobial activity against Staphylococcus haemolyticus assessed as inhibition of bacterial growth by CLSI based broth macrodilution method. It counts as functional. The method in brief:
as §2

Values after ≈ are worked out from the molar mass of the structure shown. Active and inactive are the calls of the source. The rule behind the calls is not given here.

The term Kd denotes the concentration at which binding is half-saturated. As usually defined, the MIC is the least concentration at which growth counts as inhibited.

On to `O=C(O)CCN(Cc1ccccc1)Cc1cccc(Sc2ccccc2)c1`, for which, in data set [1], the outcome was inactive.
Turning to `CCC[C@@H](COc1ccc(F)c(C(N)=O)c1F)Nc1ccc([N+](=O)[O-])c2nonc12`, the inhibition result in the data set on Bacillus subtilis [2] was “Active”.
As for `NC(=O)c1c(F)ccc(OCc2nc3cc(Cl)cnc3s2)c1F`, the Activity in data set [3] is below 0.1 µM. For the same compound, in data set [4], the dissociation constant Kd is below 100 nM.
On to `CCC[C@H](CNc1ccc([N+](=O)[O-])c2nonc12)Oc1ccc(F)c(C(N)=O)c1F`, for which, in the data set with Bacillus subtilis [2], the inhibition result was “inactive”.
In the case of `Oc1ccc(/C=C/c2cc(O)cc(O)c2)cc1`, the result in [1] was inactive.
Consider `O=C(Oc1cc(OC(=O)c2cc(O)cc(O)c2)c2ccccc2c1)c1ccc(O)c(O)c1`, for which the result in data set [1] was Active.
Regarding `NC(=O)c1ccc(NCc2cccc(Cl)c2)cc1`, the result in data set [1] was inactive.
As to `FC(F)(F)c1cccc(COc2cccc(-c3ncc[nH]3)c2)c1`, in the data set on Bacillus subtilis [5], the MIC was found to be 50 µM (≈ 15.9 µg/mL).
Regarding `CCN(CC)CCNc1nc(/C=C/c2ccc(Cl)cc2)nc2cc3ccccc3cc12`, the result in [1] was inactive.
In the case of `CCCC(CNc1ccc([N+](=O)[O-])c2nonc12)Oc1ccc(F)c(C(N)=O)c1F` (centres undefined), in [6], the outcome was Active.
Turning to `Clc1cccc(COc2cccc(-c3ncc[nH]3)c2)c1`, in the data set on Bacillus subtilis [5], the MIC stood at 50 µM (≈ 14.2 µg/mL).
For `CCCC(COc1ccc(F)c(C(N)=O)c1F)Nc1ccc([N+](=O)[O-])c2nonc12` (centres undefined), the outcome in data set [6] was Active.
`NC(=O)c1c(F)ccc(OCCNc2cccc(C(F)(F)F)c2)c1F`: the Activity result in the data set with IMR-90 is reported as “Non-Toxic”.
Consider `Nc1nc2c(ncn2[C@@H]2O[C@H](CO[P@@](=O)(O)C[P@@](=O)(O)OP(=O)(O)O)[C@@H](O)[C@H]2O)c(=O)[nH]1`, for which, in data set [7], the result was Active.
As for `CN(Cc1cccc(Cl)c1)c1cccc(C(N)=O)c1`, the inhibition entry (in the data set with Bacillus subtilis [8]; in data set [9]; in data set [10]) was “Active” throughout. Moreover, in data set [1], the result was inactive.
Regarding `CCCCCC(CNc1ccc([N+](=O)[O-])c2nonc12)Oc1ccc(F)c(C(N)=O)c1F` (centres undefined), the outcome in data set [6] was inactive.
Consider `NC(=O)c1cccc(NCc2cccc(Cl)c2)c1`, for which the result in data set [1] was inactive.
Turning to `CCCCCCCCC(CNc1ccc([N+](=O)[O-])c2nonc12)Oc1ccc(F)c(C(N)=O)c1F` (centres undefined), the outcome in data set [6] was inactive.
Turning to `NC(=O)c1c(F)ccc(OCc2cccc(Cl)c2)c1F`, in the data set with IMR-90, the Activity entry was “Non-Toxic”.
For `CCC[C@H](COc1ccc(F)c(C(N)=O)c1F)Nc1cccc(C(F)(F)F)c1`, in the data set on IMR-90, the Activity entry is given as “Non-Toxic”.
As for `CCC[C@@H](CNc1ccc([N+](=O)[O-])c2nonc12)Oc1ccc(F)c(C(N)=O)c1F`, in the data set on Bacillus subtilis [2], the inhibition entry was “Active”.
In the case of `CCC[C@H](COc1ccc(F)c(C(N)=O)c1F)Nc1ccc([N+](=O)[O-])c2nonc12`, the inhibition entry in the data set with Bacillus subtilis [2] was “Active”.
Turning to `NC(=O)c1c(F)ccc(OCCNc2ccc([N+](=O)[O-])c3nonc23)c1F`, the outcome in data set [6] was Active.
Take `CCCC(COc1ccc(F)c(C(N)=O)c1F)Nc1cccc(C(F)(F)F)c1` (racemic): the minimal inhibitory concentration (MIC) in data set [11] and in [12] was 50 µM (≈ 20.1 µg/mL) each time.
For `CN(Cc1cccc(Cl)c1)c1ccc(C(N)=O)cc1`, the result in data set [1] was inactive.
On to `CC1=CC(=O)c2c(O)cccc2C1=O`, for which, in data set [1], the result was inactive.
Regarding `NC(=O)c1c(F)ccc(OCc2cccc(C(F)(F)F)c2)c1F`, in the data set with IMR-90, the Activity entry is listed as “Non-Toxic”.
As to `NC(c1cccc(OCc2cccc(Cl)c2)c1)C(F)(F)F` (centres undefined), the MIC with Bacillus subtilis [5] turned out to be 250 µM (≈ 78.9 µg/mL).
For `O=C(O)C(=O)c1cn(Cc2ccccc2)c2ccc(-c3ccc(OC(F)(F)F)cc3)cc12`, the outcome in data set [1] was inactive.

Values taken from ChEMBL document CHEMBL5033991, “Targeting the FtsZ Allosteric Binding Site with a Novel Fluorescence Polarization Screen, Cytological and Structural Approaches for Antibacterial Discovery” (J Med Chem, 2021).
